{"source": "ChEMBL document CHEMBL4808218", "about": "“Structural and biophysical characterization of the Burkholderia pseudomallei IspF inhibitor L-tryptophan hydroxamate” (Bioorg Med Chem Lett, 2021)", "key": {"[1]": {"biological_target": "T1, 2-C-methyl-D-erythritol 2,4-cyclodiphosphate synthase (Burkholderia pseudomallei (strain K96243), UniProt Q63T71)", "T1 sequence (Q63T71 whole entry)": "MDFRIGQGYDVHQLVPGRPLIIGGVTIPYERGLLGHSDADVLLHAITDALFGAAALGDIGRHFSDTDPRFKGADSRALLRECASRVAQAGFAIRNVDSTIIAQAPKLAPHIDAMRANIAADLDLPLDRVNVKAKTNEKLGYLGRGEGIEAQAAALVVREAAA", "assay": "Binding affinity to Burkholderia pseudomallei IspF at pH 7.4 measured by isothermal titration calorimetry method", "conditions": "read-out: Kd(app)", "method_in_brief": "(§1)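 ITC titration of BpIspF with ligand at 25 °C, run in buffer at pH 6.0, 7.4 or 8.0 as set by the line. Fits gave Kb, ΔG°, ΔH°, -TΔS° and stoichiometry. Ligand concentration was set from the tryptophan extinction coefficient. The pH 6.0/7.4 ratio compares the apparent Kd from these two runs.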"}, "[2]": {"biological_target": "T1, 2-C-methyl-D-erythritol 2,4-cyclodiphosphate synthase", "assay": "Binding affinity to Burkholderia pseudomallei IspF at pH 6 measured by isothermal titration calorimetry method", "conditions": "read-out: Kd(app)", "method_in_brief": "as §1"}, "[3]": {"biological_target": "T1, 2-C-methyl-D-erythritol 2,4-cyclodiphosphate synthase", "assay": "Binding affinity to Burkholderia pseudomallei IspF at pH 8 measured by isothermal titration calorimetry method", "conditions": "read-out: Kd(app)", "method_in_brief": "as §1"}, "[4]": {"biological_target": "T2, 2-C-methyl-D-erythritol 2,4-cyclodiphosphate synthase (Burkholderia pseudomallei (strain K96243)) (UniProt Q63T71)", "T2 sequence (whole entry)": "T1 sequence (Q63T71 whole entry)", "assay": "Binding affinity to Burkholderia pseudomallei IspF assessed as change in free energy at pH 7.4 measured by isothermal titration calorimetry method", "method_in_brief": "as §1"}, "[5]": {"biological_target": "T2, 2-C-methyl-D-erythritol 2,4-cyclodiphosphate synthase (Burkholderia pseudomallei (strain K96243))", "assay": "Binding affinity to Burkholderia pseudomallei IspF assessed as change in free energy at pH 6 measured by isothermal titration calorimetry method", "method_in_brief": "as §1"}, "[6]": {"biological_target": "T2, 2-C-methyl-D-erythritol 2,4-cyclodiphosphate synthase (Burkholderia pseudomallei (strain K96243))", "assay": "Binding affinity to Burkholderia pseudomallei IspF assessed as change in free energy at pH 8 measured by isothermal titration calorimetry method", "method_in_brief": "as §1"}, "[7]": {"biological_target": "T2, 2-C-methyl-D-erythritol 2,4-cyclodiphosphate synthase (Burkholderia pseudomallei (strain K96243))", "assay": "Binding affinity to Burkholderia pseudomallei IspF assessed as change in enthalpy at pH 6 measured by isothermal titration calorimetry method", "method_in_brief": "as §1"}, "[8]": {"biological_target": "T2, 2-C-methyl-D-erythritol 2,4-cyclodiphosphate synthase (Burkholderia pseudomallei (strain K96243))", "assay": "Binding affinity to Burkholderia pseudomallei IspF assessed as change in enthalpy at pH 8 measured by isothermal titration calorimetry method", "method_in_brief": "as §1"}, "[9]": {"biological_target": "T2, 2-C-methyl-D-erythritol 2,4-cyclodiphosphate synthase (Burkholderia pseudomallei (strain K96243))", "assay": "Binding affinity to Burkholderia pseudomallei IspF assessed as change in entropy at pH 6 measured by isothermal titration calorimetry method", "method_in_brief": "as §1"}, "[10]": {"biological_target": "T2, 2-C-methyl-D-erythritol 2,4-cyclodiphosphate synthase (Burkholderia pseudomallei (strain K96243))", "assay": "Binding affinity to Burkholderia pseudomallei IspF assessed as change in entropy at pH 8 measured by isothermal titration calorimetry method", "method_in_brief": "as §1"}, "[11]": {"biological_target": "T2, 2-C-methyl-D-erythritol 2,4-cyclodiphosphate synthase (Burkholderia pseudomallei (strain K96243))", "assay": "Ratio of apparent Kd for Burkholderia pseudomallei IspF at pH 6 to apparent Kd for Burkholderia pseudomallei IspF at pH 7.4", "method_in_brief": "as §1"}, "[12]": {"biological_target": "T3, 2-C-methyl-D-erythritol 2,4-cyclodiphosphate synthase (Escherichia coli (strain K12), UniProt P62617)", "T3 sequence (P62617 whole entry)": "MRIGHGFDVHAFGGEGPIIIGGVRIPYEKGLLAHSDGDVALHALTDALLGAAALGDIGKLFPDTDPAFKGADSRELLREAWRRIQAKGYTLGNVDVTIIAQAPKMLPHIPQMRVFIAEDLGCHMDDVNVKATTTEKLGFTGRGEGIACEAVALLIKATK", "assay": "Binding affinity to Escherichia coli IspF at pH 7.4 measured by isothermal titration calorimetry method", "conditions": "read-out: Kd(app)"}, "[13]": {"biological_target": "T4, 2-C-methyl-D-erythritol 2,4-cyclodiphosphate synthase (Escherichia coli (strain K12)) (UniProt P62617)", "T4 sequence (whole entry)": "T3 sequence (P62617 whole entry)", "assay": "Binding affinity to Escherichia coli IspF assessed as change in free energy at pH 7.4 measured by isothermal titration calorimetry method"}, "[14]": {"biological_target": "T2, 2-C-methyl-D-erythritol 2,4-cyclodiphosphate synthase (Burkholderia pseudomallei (strain K96243))", "assay": "Binding affinity to Burkholderia pseudomallei IspF by STD NMR analysis"}, "[15]": {"biological_target": "T2, 2-C-methyl-D-erythritol 2,4-cyclodiphosphate synthase (Burkholderia pseudomallei (strain K96243))", "assay": "Binding affinity to Burkholderia pseudomallei IspF assessed as change in enthalpy at pH 7.4 measured by isothermal titration calorimetry method", "method_in_brief": "as §1"}, "[16]": {"biological_target": "T2, 2-C-methyl-D-erythritol 2,4-cyclodiphosphate synthase (Burkholderia pseudomallei (strain K96243))", "assay": "Binding affinity to Burkholderia pseudomallei IspF assessed as change in entropy at pH 7.4 measured by isothermal titration calorimetry method", "method_in_brief": "as §1"}}, "note": "The source made the active and inactive calls. The calls are words filed in the database; no cut-off is given here.", "data": [{"compound": "N[C@@H](Cc1c[nH]c2ccccc12)C(=O)NO", "values": [{"measurement": "Kd", "setting": "[1]", "value": 36, "unit": "µM"}, {"measurement": "Kd", "setting": "[2]", "value": 848, "unit": "µM"}, {"measurement": "Kd", "setting": "[3]", "value": 24, "unit": "µM"}, {"measurement": "deltaG", "setting": "[4]", "value": -6.1, "unit": "kcal/mol"}, {"measurement": "deltaG", "setting": "[5]", "value": -4.19, "unit": "kcal/mol"}, {"measurement": "deltaG", "setting": "[6]", "value": -6.29, "unit": "kcal/mol"}, {"measurement": "deltaH", "setting": "[7]", "value": 1.1, "unit": "kcal/mol"}, {"measurement": "deltaH", "setting": "[8]", "value": -8.3, "unit": "kcal/mol"}, {"measurement": "-TdeltaS", "setting": "[9]", "value": -5.2, "unit": "kcal/mol"}, {"measurement": "-TdeltaS", "setting": "[10]", "value": 2, "unit": "kcal/mol"}, {"measurement": "Ratio", "setting": "[11]", "value": 25}, {"measurement": "Kd", "setting": "[12]", "value": 22, "unit": "µM"}, {"measurement": "deltaG", "setting": "[13]", "value": -6.4, "unit": "kcal/mol"}, {"measurement": "Activity", "setting": "[14]", "value": "Active"}]}, {"compound": "N[C@@H](Cc1c[nH]c2ccccc12)C(=O)O", "note": "[TRYPTOPHAN]", "values": [{"measurement": "Kd", "setting": "[1]", "value": "> 1000", "unit": "µM"}]}, {"compound": "N[C@H](Cc1c[nH]c2ccccc12)C(=O)NO", "values": [{"measurement": "Kd", "setting": "[1]", "value": 64, "unit": "µM"}, {"measurement": "deltaG", "setting": "[4]", "value": -5.7, "unit": "kcal/mol"}, {"measurement": "deltaH", "setting": "[15]", "value": -6.65, "unit": "kcal/mol"}, {"measurement": "-TdeltaS", "setting": "[16]", "value": 0.9, "unit": "kcal/mol"}]}, {"compound": "CC(C)=CCC/C(C)=C/COP(=O)(O)OP(=O)(O)O", "values": [{"measurement": "Activity", "setting": "[14]", "value": "inactive"}]}, {"compound": "N[C@H](Cc1c[nH]c2ccccc12)C(=O)O", "note": "[D-TRYPTOPHAN]", "values": [{"measurement": "Kd", "setting": "[1]", "value": "> 1000", "unit": "µM"}]}]}
